Test results from ChEMBL document CHEMBL3611968, “Reengineered tricyclic anti-cancer agents” (Bioorg Med Chem, 2015).
Calls of active or inactive are those of the source. The calls are words filed in the database; no cut-off is given here.

System: NCI-H1650
Assay: Cytotoxicity against human NCI-H1650 cells assessed as growth inhibition after 48 hrs by MTT assay
Format: functional
Outline: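 H1650 cells were exposed to drug for 48 h at five concentrations bracketing 1–40 μM in 10 μM steps, with MTT read-out. GI50 is given only where the data form a sigmoidal dose response.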

Row | Structure (SMILES) | GI50 | GI50 (NCI-H1650, 48 h) [µM]
1 | O=S(=O)(c1ccc(Cl)cc1)N1CCCCC1CCN1c2ccccc2CCc2ccccc21 (stereo not drawn) | inactive | 
2 | O=S(=O)(NCCCN1c2ccccc2Sc2ccc(Cl)cc21)c1ccc(Oc2ccccc2)cc1 |  | > 40
3 | O=S(=O)(NCCCN1c2ccccc2CCc2ccc(Cl)cc21)c1cc(Cl)c(Cl)s1 |  | 18
4 | O=S(=O)(NCCC=C1c2ccccc2CCc2ccccc21)c1ccc(Cl)cc1 |  | 18
5 | O=S(=O)(NCCCCN1c2ccccc2CCc2ccc(Cl)cc21)c1ccc(OC(F)(F)F)cc1 | inactive | 
6 | O=S(=O)(NCCCN1c2ccccc2CCc2ccc(Cl)cc21)c1ccccc1 |  | 25
7 | Cc1ccc(S(=O)(=O)NCCN2c3ccccc3Sc3ccc(Cl)cc32)cc1 |  | 24.4
8 | O=S(=O)(NCCCN1c2ccccc2CCc2cccnc21)c1ccc(Cl)cc1 |  | 27
9 | COc1ccc(S(=O)(=O)NCCCN2c3ccccc3CCc3ccc(Cl)cc32)cc1 |  | 24.4
10 | O=S(=O)(c1ccc(Cl)cc1)N1CCC(=C2c3ccccc3CCc3ccccc32)CC1 | inactive | 
11 | Cc1ccccc1S(=O)(=O)NCCCN1c2ccccc2Sc2ccc(Cl)cc21 | inactive | 
12 | O=S(=O)(NCCCN1c2ccccc2CCc2cncnc21)c1ccc(OC(F)(F)F)cc1 |  | > 40
13 | CS(=O)(=O)c1ccc(S(=O)(=O)NCCCN2c3ccccc3CCc3ccc(Cl)cc32)cc1 |  | 15.1
14 | O=S(=O)(N[C@H]1CC[C@@H](N2c3ccccc3CCc3ccccc32)CC1)c1ccc(Cl)cc1 |  | 10
15 | O=S(=O)(NCCCN(c1ccccc1)c1cccc(Cl)c1)c1ccc(Cl)cc1 | inactive | 
16 | O=S(=O)(NCCCN1c2ccccc2CCc2ccc(Cl)cc21)c1ccc(Cl)cc1Cl | inactive | 
17 | O=S(=O)(NC1CCC2(OC1)c1ccccc1CCc1ccccc12)c1ccc(Cl)cc1 (stereo not drawn) |  | 25
18 | O=S(=O)(CCCN1c2ccccc2CCc2ccc(Cl)cc21)c1ccc(OC(F)(F)F)cc1 | inactive | 
19 | CC(CNS(=O)(=O)c1ccc(OC(F)(F)F)cc1)CN1c2ccccc2CCc2ccccc21 (stereo not drawn) |  | 20
20 | O=S(=O)(NCCCN(c1ccccc1)c1cccc(Cl)c1)c1ccc(C(F)(F)F)cc1 | inactive | 
21 | O=S(=O)(c1ccc(OC(F)(F)F)cc1)N1CCCCC1CCN1c2ccccc2CCc2ccccc21 (stereo not drawn) | inactive | 
22 | O=S(=O)(NCCCN1c2ccccc2CCc2ccccc21)c1cccnc1 | inactive | 
23 | Cc1nn(C)c(Cl)c1S(=O)(=O)NCCCN1c2ccccc2CCc2ccccc21 |  | > 40
24 | O=S(=O)(NCCCN1c2ccccc2CCc2ccccc21)c1ccc(-n2cccn2)cc1 |  | > 40
25 | CCN(CC)C(C)CN1c2ccccc2Sc2ccccc21 (stereo not drawn) [ETHOPROPAZINE] |  | > 40

Row | Structure (SMILES) | GI50 | GI50 (NCI-H1650, 48 h) [µM]
26 | O=S(=O)(NCCCN1c2ccccc2CCc2ccc(Cl)cc21)c1ccc(F)cc1 |  | > 40
27 | O=S(=O)(NCCCN1c2ccccc2CCc2ncccc21)c1ccc(Cl)cc1 |  | 30
28 | O=S(=O)(NCCN1c2ccccc2Sc2ccc(Cl)cc21)c1ccc(C(F)(F)F)cc1 |  | 25
29 | CC(=O)Nc1ccc(S(=O)(=O)NCCCN2c3ccccc3CCc3ccc(Cl)cc32)cc1 |  | 15
30 | O=S(=O)(NC1CCC(=C2c3ccccc3CCc3ccccc32)CC1)c1ccc(Cl)cc1 (stereo not drawn) |  | 20
31 | CN(CCN1c2ccccc2Sc2ccc(Cl)cc21)S(=O)(=O)c1ccc(Cl)cc1 | inactive | 
32 | O=S(=O)(NCCCN1c2ccccc2CCc2ccc(Cl)cc21)c1cnc(Cl)c(Br)c1 |  | > 40
33 | O=S(=O)(NCCCN1c2ccccc2CCc2ccc(Cl)cc21)c1ccc2ccccc2c1 |  | > 40
34 | Cc1ccc(S(=O)(=O)NCCCCN2c3ccccc3Sc3ccc(Cl)cc32)cc1 |  | > 40
35 | O=S(=O)(NCCCN1c2ccccc2Sc2ccc(Cl)cc21)c1ccc(OC(F)(F)F)cc1 |  | > 40
36 | O=S(=O)(NCCC=C1c2ccccc2CCc2ccccc21)c1ccc(OC(F)(F)F)cc1 |  | 20
37 | N#Cc1ccc(S(=O)(=O)NCCCN2c3ccccc3CCc3ccc(Cl)cc32)cc1 |  | 20
38 | O=S(=O)(NCCCN1c2ccccc2CCc2ccccc21)c1ccc(OC(F)(F)F)cc1 |  | 22
39 | NCCCN1c2ccccc2Sc2ccc(Cl)cc21 |  | 10
40 | O=S(=O)(c1ccc(Cl)cc1)N1CCCCC1CCN1c2ccccc2Sc2ccc(Cl)cc21 (stereo not drawn) | inactive | 
41 | COC(=O)NCCN1c2ccccc2Sc2ccc(Cl)cc21 | inactive | 
42 | O=S(=O)(N[C@H]1CC[C@H](N2c3ccccc3CCc3ccccc32)CC1)c1ccc(Cl)cc1 |  | 15
43 | O=S(=O)(NC1CCOC2(C1)c1ccccc1CCc1ccccc12)c1ccc(Cl)cc1 (stereo not drawn) |  | > 40
44 | O=S(=O)(NCCCN1c2ccccc2CCc2ccc(Cl)cc21)c1ccc(Cl)cc1F |  | 20.8
45 | O=S(=O)(NC[C@@H](O)CN1c2ccccc2CCc2ccccc21)c1ccc(OC(F)(F)F)cc1 |  | 18
46 | O=S(=O)(c1ccc(OC(F)(F)F)cc1)N1CCCCC1CCN1c2ccccc2Sc2ccc(Cl)cc21 (stereo not drawn) | inactive | 
47 | O=C(NCCCN1c2ccccc2CCc2ccc(Cl)cc21)c1ccccc1 | inactive | 
48 | O=S(=O)(NCCCN1c2ccccc2CCc2cncnc21)c1ccc(Cl)cc1 | inactive | 
49 | O=S(=O)(N[C@H]1CC[C@@H](N2c3ccccc3CCc3ccccc32)CC1)c1ccc(OC(F)(F)F)cc1 |  | > 40
50 | O=S(=O)(NCCCN1c2ccccc2OCc2cccnc21)c1ccc(OC(F)(F)F)cc1 |  | 19.1

Row | Structure (SMILES) | GI50 | GI50 (NCI-H1650, 48 h) [µM]
51 | O=S(=O)(NC1CCC2(OC1)c1ccccc1CCc1ccccc12)c1ccc(C(F)(F)F)cc1 (stereo not drawn) |  | 15
52 | O=S(=O)(NCCCN1c2ccccc2OCc2cccnc21)c1ccc(Cl)cc1 |  | > 40
53 | O=S(=O)(NCCCN1c2ccccc2CCc2ccc(Cl)cc21)c1ccc(C(F)(F)F)cc1 |  | 12.6
54 | O=S(=O)(N[C@H]1CCC[C@@H](N2c3ccccc3CCc3ccccc32)C1)c1ccc(OC(F)(F)F)cc1 |  | 25
55 | O=S(=O)(N[C@@H]1CCC[C@@H](N2c3ccccc3CCc3ccccc32)C1)c1ccc(OC(F)(F)F)cc1 |  | 18
56 | CN(CCN1c2ccccc2CCc2ccc(Cl)cc21)S(=O)(=O)c1ccc(C(F)(F)F)cc1 | inactive | 
57 | CN(C)CCC=C1c2ccccc2CCc2ccccc21 [AMITRIPTYLINE] |  | > 40
58 | COc1ccc(S(=O)(=O)NCCCN2c3ccccc3Sc3ccc(Cl)cc32)cc1 |  | > 40
59 | O=S(=O)(NC1CCC2(OC1)c1ccccc1CCc1ccccc12)c1ccccc1 (stereo not drawn) |  | 22
60 | O=S(=O)(NCCCN1CCCCc2ccccc21)c1ccc(OC(F)(F)F)cc1 | inactive | 
61 | O=S(=O)(NCCCN1c2ccccc2Sc2ccc(Cl)cc21)c1cc(F)cc(F)c1 |  | 18
62 | CC(CNS(=O)(=O)c1ccc(Cl)cc1)CN1c2ccccc2CCc2ccccc21 (stereo not drawn) |  | 23
63 | O=S(=O)(NCCCN1c2ccccc2CCc2ccc(Cl)cc21)c1ccc(Cl)cc1 |  | 20
64 | NCCCN1c2ccccc2CCc2ccc(Cl)cc21 |  | 10
65 | O=S(=O)(NC1CCC2(OC1)c1ccccc1CCc1ccccc12)c1ccc(F)cc1 (stereo not drawn) |  | 20
66 | CN(C)CCCN1c2ccccc2Sc2ccc(Cl)cc21 [CHLORPROMAZINE] |  | 30.3
67 | CN(CCCN1c2ccccc2CCc2ccc(Cl)cc21)S(=O)(=O)c1ccc(C(F)(F)F)cc1 | inactive | 
68 | O=S(=O)(N[C@H]1CC[C@H](N2c3ccccc3CCc3ccccc32)CC1)c1ccc(OC(F)(F)F)cc1 |  | 10
69 | O=S(=O)(NCCCN1CCCCc2ccccc21)c1ccc(Cl)cc1 | inactive | 
70 | Cn1ccc2c(S(=O)(=O)NCCCN3c4ccccc4CCc4ccccc43)cccc21 |  | > 40
71 | CN(C)S(=O)(=O)NCCCN1c2ccccc2CCc2ccccc21 | inactive | 
72 | O=C(NCCCN1c2ccccc2CCc2ccc(Cl)cc21)NS(=O)(=O)c1ccc(OC(F)(F)F)cc1 | inactive | 
73 | O=S(=O)(NCCNC1c2ccccc2CCc2ccccc21)c1ccc(Cl)cc1 |  | 26
74 | O=S(=O)(NCCN1c2ccccc2CCc2ccc(Cl)cc21)c1ccc(Cl)cc1 |  | 19.1
75 | O=S(=O)(NCCN1c2ccccc2CCc2ccc(Cl)cc21)c1ccc(OC(F)(F)F)cc1 |  | 22

Row | Structure (SMILES) | GI50 | GI50 (NCI-H1650, 48 h) [µM]
76 | CC(CN1c2ccccc2Sc2ccccc21)N(C)C (stereo not drawn) [PROMETHAZINE] |  | > 40
77 | CC(=O)Nc1ncc(S(=O)(=O)NCCCN2c3ccccc3CCc3ccccc32)s1 |  | > 40
78 | N#Cc1ccc(S(=O)(=O)NCCC=C2c3ccccc3CCc3ccccc32)cc1 |  | 25
79 | CN(CCCN1c2ccccc2Sc2ccc(Cl)cc21)S(=O)(=O)c1ccc(Cl)cc1 | inactive | 
80 | O=S(=O)(NCCCN1c2ccccc2CCc2ccc(Cl)cc21)C1CCCCC1 | inactive | 
81 | CN(C)C(=O)NCCCN1c2ccccc2CCc2ccc(Cl)cc21 |  | > 40
82 | O=S(=O)(NCCC=C1c2ccccc2CCc2ccccc21)c1ccc(F)cc1 |  | 20
83 | Cc1nn(C)c(C)c1S(=O)(=O)NCCCN1c2ccccc2CCc2ccccc21 |  | > 40
84 | O=S(=O)(NCCCN1c2ccccc2CCc2ccccc21)c1ccc(N2CCOCC2)cn1 |  | > 40
85 | CC(=O)NCCCN1c2ccccc2Sc2ccc(Cl)cc21 |  | > 40
86 | COC(=O)NCCCCN1c2ccccc2Sc2ccc(Cl)cc21 |  | > 40
87 | O=S(=O)(NCCN1c2ccccc2Sc2ccc(Cl)cc21)c1ccc(OC(F)(F)F)cc1 |  | 25
88 | O=S(=O)(NCCCN1c2ccccc2CCc2ccccc21)c1ccc(Oc2ccccc2)nc1 |  | > 40
89 | N#Cc1ccc(S(=O)(=O)NCCCN2c3ccccc3Sc3ccc(Cl)cc32)cc1 |  | > 40
90 | O=C1COc2ccc(S(=O)(=O)NCCCN3c4ccccc4CCc4ccccc43)cc2N1 |  | 22
91 | O=S(=O)(NCC/C=C1/c2ccccc2Sc2ccc(Cl)cc21)c1ccc(Cl)cc1 |  | > 40
92 | O=S(=O)(NCCCCN1c2ccccc2CCc2ccc(Cl)cc21)c1ccc(C(F)(F)F)cc1 | inactive | 
93 | CN(C)CCC=C1c2ccccc2COc2ccccc21 [DOXEPIN] |  | > 40
94 | O=S(=O)(NC1CCC2(OC1)c1ccccc1CCc1ccccc12)c1ccc(OC(F)(F)F)cc1 (stereo not drawn) |  | 13
95 | O=S(=O)(NCCN1c2ccccc2CCc2ccc(Cl)cc21)c1ccc(C(F)(F)F)cc1 |  | 16.4
96 | O=S(=O)(NCCCN1c2ccccc2CCc2ccccc21)c1cnc(Cl)c(Br)c1 |  | > 40
97 | O=S(=O)(NCCNC1c2ccccc2CCc2ccccc21)c1ccc(OC(F)(F)F)cc1 |  | 25
98 | CN(CCCN1c2ccccc2CCc2ccc(Cl)cc21)S(=O)(=O)c1ccc(OC(F)(F)F)cc1 | inactive | 
